Source: PubChem
Sampled rows, rich in hits. Any-hit rate of the full collection: about 2%.
MT1-MMP act inh: blocks activation of human MT1-MMP | P50281 | HT1080 RFP-PRO-GFP cells, GFP/RFP ratio fluorescence, overnight; percent of plate control window, DMSO zero | GFP/RFP ratio change, % at 20 µM | 0.061% of 360,000 active | AID 651647;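 active means GFP/RFP ratio change of at least 30% with cell ATP level not reduced by more than half and red fluorescence within 50% of control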
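Assay system – RFP-PRO-GFP reporter HT1080 cells · Compound dosing – single dose of 20 µM compound, 1% DMSO final · Incubation – overnight compound exposure at 37 °C · Measure – GFP/RFP fluorescence ratio · Benchmarks – DMSO wells and RFP-L50D-GFP cells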
FGF22 binding-1: shifts melting point of recombinant human FGF22; recombinant FGF22 thermal shift, SYPRO orange fluorescence; percent of sucrose octasulfate shift, DMSO zero; Q9HCT0; AID 651658; activity (Tm shift, normalised), % at 9.99 µM; 1.5% of 340,000 active;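 active means mean Tm shift, scaled 0 neutral to 100 positive control, at about 1.3% or above, every replicate too, limit read from the data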
DAGLB inh: diacylglycerol lipase beta (human) inhibition; Q8NCG7; HEK293T DAGLB membrane lysate, EnzChek fluorogenic substrate; inhibition, % at 5.17 µM; 0.059% of 340,000 active; AID 504411; in the data active means inhibition above about 34%;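 further: 0% = enzyme with vehicle and 100% = wells lacking enzyme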
Target sequence (Q8NCG7 whole entry, looked up): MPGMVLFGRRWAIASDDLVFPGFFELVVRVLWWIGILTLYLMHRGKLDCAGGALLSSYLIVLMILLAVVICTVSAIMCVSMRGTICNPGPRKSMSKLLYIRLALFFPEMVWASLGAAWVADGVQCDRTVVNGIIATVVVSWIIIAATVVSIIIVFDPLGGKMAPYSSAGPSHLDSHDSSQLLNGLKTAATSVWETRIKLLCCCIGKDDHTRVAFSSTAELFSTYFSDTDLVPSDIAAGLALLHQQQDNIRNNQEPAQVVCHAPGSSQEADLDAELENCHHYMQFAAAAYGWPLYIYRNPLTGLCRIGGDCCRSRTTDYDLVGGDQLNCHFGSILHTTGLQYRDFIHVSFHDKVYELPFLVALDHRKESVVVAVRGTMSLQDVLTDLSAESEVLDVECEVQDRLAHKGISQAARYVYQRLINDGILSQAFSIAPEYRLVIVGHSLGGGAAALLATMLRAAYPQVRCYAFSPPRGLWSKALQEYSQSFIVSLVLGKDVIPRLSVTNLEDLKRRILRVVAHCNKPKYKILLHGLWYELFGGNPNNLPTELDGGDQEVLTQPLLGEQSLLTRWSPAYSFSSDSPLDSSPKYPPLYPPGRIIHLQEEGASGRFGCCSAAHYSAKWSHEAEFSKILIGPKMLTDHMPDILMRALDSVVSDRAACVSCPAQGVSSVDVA
ABCB6 inh 2: blocks the human ABCB6 transporter; AID 602162; 0.19% of 360,000 active; fluorescence ratio to DMSO, % at 10 µM; K562-ABCB6 porphyrin accumulation, flow cytometry, 1 h; stronger effect = lower value; Q9NP58;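 active means fluorescence ratio to DMSO below 75%, the collection mean minus 3 SD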;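 further: signal is porphyrin accumulated inside mitochondria; 100% equals median channel fluorescence of DMSO control wells; lower ratio means ABCB6 inhibition with less porphyrin fluorescence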
VLA-4 inh: inhibition in a human VLA-4 binding assay; inhibition, % (about 7 µM as worked out from the volumes in the protocol); 0.2% of 330,000 active; AID 2557; P13612; VLA-4 expressing cells, ligand binding flow cytometry; in the data active means inhibition above about 50%
Exocytosis inh: blocks lytic granule exocytosis. TALL-104 LAMP-1 surface exposure, flow cytometry; cells stimulated with thapsigargin and PMA. inhibition, % at 10 µM. 0.66% of 360,000 active. AID 651702;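 active means inhibition above about 55%, limit read from the data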
FGF22 binding-2: binds human FGF22 shifting its melting temperature; shares compounds with FGF22 binding-1; 2% of 1,000 active; AID 720646; recombinant FGF22 thermal shift, SYPRO orange fluorescence; thermal shift activity, °C (ΔTm) at 38 µM;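 active means fitted rise in melting shift crosses a set limit at or below the top valid dose tested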
FGF22 TSA: binders of human FGF22 by thermal shift | shares compounds with FGF22 binding-1 | Thermal shift assay, SYPRO orange, melting temperature shift | Tm shift (activity), % at 38 µM | 50 tested, under 10 active;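 active means compounds whose fitted dose curve of melting temperature shift rises past a set threshold within the tested doses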
SYPRO no-protein: shows thermal shift signal without protein, FGF22 counter-screen; AC50, µM (series often up to 38 µM); compound-only SYPRO orange thermal shift counter-screen, no protein; shares compounds with FGF22 binding-1; 2% of 1,000 active;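 active means rising signal whose fitted curve reaches the 0.54 level within the top valid dose, showing a melting point, actives reach about 13 µM in these data; inactive means the rest, including activity in the opposite direction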; further: value is where the raw curve crosses a fixed level and not half-maximal
* hit, by the source's call; i = inactive; nt = no result shown; [ ] = another dose, or the depositor's remark.

SMILES	MT1-MMP act inh	FGF22 binding-1	DAGLB inh	ABCB6 inh 2	VLA-4 inh	Exocytosis inh	FGF22 binding-2	SYPRO no-protein	others
O=[N+]([O-])c1ccc(N=NN(CCO)CCO)cc1	0	0	1	96	12	-2	nt	nt
COc1cc(/C=N/NC(=O)CCn2c3ccccc3c3ccccc32)ccc1O	-6	2.1*	3	90	12	5	0.038	13µM*
CC=Cc1ccc2n(c1=O)C[C@@H]1[C@@H](CO)[C@H](C(=O)N(C)C)N(C(=O)CC3CC3)[C@H]21 (mixture of isomers)	nt	0	nt	nt	nt	nt	nt	nt
COc1ccc(CC(=O)NNC(=O)c2ccccc2)cc1OC	7	1	-2	90	-6	0	nt	nt
Cc1ccc(S(=O)(=O)c2nnn(-c3cccc(F)c3)c2N)cc1	3	1.5*	1	100	4	-2	-0.014	i
CS(=O)(=O)c1ccc2nc(NC(=O)c3ccco3)sc2c1	-1	0	0	98	18	0	nt	nt
Cn1cc([N+](=O)[O-])c(C(=O)Nc2ccc3nc(-c4ccccc4)[nH]c3c2)n1	-5	15*	3	101	3	4	0.22	i
Cc1cc(/C=C2/SC(=S)N(c3cccc(Cl)c3)C2=O)c(C)n1-c1cccnc1	-85	nt	-1	336	i	6	nt	nt
C[C@H](CO)N1C[C@H](C)[C@@H](CN(C)Cc2ccccc2)Oc2ccc(NS(=O)(=O)c3ccc(Cl)cc3)cc2C1=O	nt	0	nt	nt	nt	nt	nt	nt
Cc1ccc(NC(=S)Nc2cc(C(=O)O)ccc2N2CC3CC(C2)c2cccc(=O)n2C3)cc1C (stereo not given)	-6	0	-5	100	0	14	nt	nt
COc1ccc(S(=O)(=O)Nc2cc(C(C)C)c(O)cc2C)cc1	-9	nt	-3	97	-4	-1	nt	nt
CCOC(=O)Cn1c2ccccc2n2nc(CCC(=O)O)c(=O)nc12	-2	19*	0	100	-3	0	0.081	i
O=C(C[C@H]1C=C[C@H](NC(=O)CC2CC2)[C@@H](CO)O1)NCc1ccc(Cl)cc1	nt	0	nt	nt	nt	nt	nt	nt
CCC(=O)Nc1ccc2c(c1)OC[C@@H](C)N(C(=O)C1CCC1)C[C@H](C)[C@@H](OC)CN(C)C2=O	nt	0	nt	nt	nt	nt	nt	nt
CN1CCC(C)(C(=O)Nc2cccc3c2CCCC3)C1 (stereo not given)	5	19*	nt	108	nt	-4	0.001	i
C[C@H]1CN([C@@H](C)CO)S(=O)(=O)c2ccc(C#Cc3ccccc3F)cc2O[C@H]1CN(C)C(=O)Cc1cccnc1	nt	5.9*	nt	nt	nt	nt	0.09[42 µM]	i
CCN(CC)CCNC(=O)c1ccc(NC(=O)Cc2ccccc2F)cc1	1	0	-1	98	-8	0	nt	nt
CCOC(=O)[C@]12CCCC=C1N(Cc1ccccc1)C(=O)[C@H](CC(=O)NCC1CCCCC1)C2	0	2.2*	nt	nt	nt	1	-0.08	i
C[C@@H]1CN([C@@H](C)CO)C(=O)CCCn2cc(nn2)CO[C@@H]1CN(C)C(=O)Nc1cccc(Oc2ccccn2)c1	nt	0	nt	nt	nt	nt	nt	nt
O=C(N/N=C/c1ccncc1)c1cccc(N/N=C/c2ccncc2)c1	-1	1.5*	2	95	-3	1	0.004	i
COc1cc(/C=N/NC(=O)c2cc3ccccc3[nH]2)ccc1O	5	2.7*	-4	94	-2	0	0.24	i	FGF22 TSA=0
NCC[C@H]1CC[C@@H](NS(=O)(=O)Cc2ccccc2)[C@@H](CO)O1	nt	0	nt	nt	nt	nt	nt	nt
Cc1noc(C)c1S(=O)(=O)Nc1ccc2c(c1)CC(=O)N([C@@H](C)CO)C[C@@H](C)[C@@H](CN(C)Cc1ccc(Cl)c(Cl)c1)O2	nt	1.5*	nt	nt	nt	nt	0.11[42 µM]	i
O=S(=O)(Nc1cccc(-n2cnnn2)c1)c1ccc(Cl)cc1	1	1.7*	2	93	12	-8	0.18	i
